Experimental data collected from several papers.
pIC50: −log10 of the molar value.
Read-out: cell growth or viability

| Compound | cell line | method | time | endpoint | value |
| --- | --- | --- | --- | --- | --- |
| Cc1ccc2c(Cl)cc(Cl)c(O)c2n1 | BEL-7404 | MTT | 48 h | pIC50 | < 4.00 |
| Clc1ccc(-c2nc3ccccc3n2Cc2ccccc2)cc1 | MDA-MB-231 | MTT |  | pIC50 | 4.46 |
| O=C(Nc1ccc2[nH]nc(-c3ccncc3)c2c1)[C@@H]1CCN(CC(=O)N2CCN(c3ccc(-c4ncccn4)cc3)CC2)C1 | A-375 | resazurin | 96 h | pIC50 | 7.43 |
| Cc1ccc2nc(-c3ccncc3)[nH]c2c1 | MDA-MB-231 | MTT | 48 h | pIC50 | 4.13 |
| COC(=O)CN=c1scc(-c2ccccc2)n1-c1ccc(C)cc1 | Panc 04.03 | MTT | 72 h | pIC50 | 4.30 |
| COc1cc(C)cc2oc(-c3ccc(C(F)(F)F)cc3)cc(=O)c12 | HS27 | MTT | 24 h | pIC50 | < 3.70 |
| COc1ccc([C@H]2OC[C@H](Cc3ccc(C(C)(C)C)cc3)[C@@H]2CO)cc1OC | rat VSMC | resazurin | 48 h | pIC50 | 5.30 |
| COc1cc(C)cc2oc(-c3ccccc3)cc(=O)c12 | HS27 | MTT | 24 h | pIC50 | < 3.70 |
| Cc1ccc2nc(-c3ccc(F)cc3)n(Cc3ccccc3)c2c1 | MDA-MB-231 | MTT |  | pIC50 | 4.54 |
| COc1ccc(-c2cc(=O)c3c(OC)cc(C)c(-c4c(C)cc(OC)c5c(=O)cc(-c6ccc(OC)cc6)oc45)c3o2)cc1 | HS27 | MTT | 24 h | pIC50 | < 3.70 |
| COC(=O)CN=c1scc(-c2ccccc2)n1-c1ccc(OC)cc1 | Panc 04.03 | MTT | 72 h | pIC50 | 4.12 |
| COc1c2ccoc2c(OCC=C(C)C)c2oc(=O)ccc12 | MRC5 | MTT | 72 h | pIC50 | < 4.00 |
| COC(=O)CN=c1scc(-c2ccccc2)n1-c1ccccc1OC | Panc 04.03 | MTT | 72 h | pIC50 | 4.28 |
| COc1cc(C)c(-c2c(C)cc(OC)c3c(=O)cc(-c4ccc(C(F)(F)F)cc4)oc23)c2oc(-c3ccc(C(F)(F)F)cc3)cc(=O)c12 | HS27 | MTT | 24 h | pIC50 | < 3.70 |
| Cl.Oc1cccc2c1[nH]c1c(C3=CC4(O)CC/C=C\CCCCN5CCC3C3(CC6/C=C\CCCCN6C43)C5)nccc12 (single isomer, unassigned; (+)) | LLC-PK11 | neutral red | 48 h | IC50 | 1.85 µg/mL |
| COc1ccc(C[C@H]2CO[C@H](c3ccc(OC)c(OC)c3)[C@H]2COC(=O)C=C(C)C)cc1OC | rat VSMC | resazurin | 48 h | pIC50 | 4.46 |
| CCOc1cc(-c2nc3ccccc3[nH]2)ccc1O | MDA-MB-231 | MTT | 48 h | pIC50 | 4.32 |
| COC(=O)/C=C/C=C/c1ccc2c(c1)OCO2 | MRC5 | SRB |  | pIC50 | 3.60 |
| COc1cc(OC)c2c(=O)cc(-c3ccccc3Br)oc2c1 | HS27 | MTT | 24 h | pIC50 | < 3.70 |
| Oc1c(Br)cc(Br)c2cccnc12 | BEL-7404 | MTT | 48 h | pIC50 | 4.17 |

| Compound | cell line | method | time | endpoint | value |
| --- | --- | --- | --- | --- | --- |
| COc1cccc2c1C(=O)c1c(O)c3c(c(O)c1C2=O)C[C@@](O)(C(=O)CO)C[C@@H]3O[C@H]1C[C@H](N)[C@H](O)[C@H](C)O1 | LLC-PK11 | neutral red | 48 h | IC50 | < 0.55 µg/mL |
| CC(=O)c1cccc(/N=N/c2cc(/C=C/C(=O)O)ccc2O)c1 | A-375 | MTT |  | pIC50 | < 4.30 |
| Oc1ccc(Nc2nc(-c3ccc(Cl)cc3)cs2)cc1 | FF2441 | MTS | 48 h | pIC50 | < 4.00 |
| COc1cc2nccc(Oc3ccc(NC(=O)C4(C(=O)Nc5ccc(F)cc5)CC4)cc3)c2cc1OC | CMK | trypan blue | 72 h | pIC50 | < 5.23 |
| COC(=O)CN=c1scc(-c2ccccc2)n1-c1ccccc1C | Panc 04.03 | MTT | 72 h | pIC50 | < 4.00 |
| Clc1ccc(-c2nc3ccccc3n2Cc2ccccc2)cc1Cl | MDA-MB-231 | MTT |  | pIC50 | 4.28 |
| COc1ccc(C[C@H]2CO[C@H](c3ccc(OC)c(OC)c3)[C@H]2COC(=O)CC(C)C)cc1OC | rat VSMC | resazurin | 48 h | pIC50 | 4.51 |
| Cc1ccc2nc(-c3ccc([N+](=O)[O-])cc3)[nH]c2c1 | MDA-MB-231 | MTT | 48 h | pIC50 | 4.75 |
| Cc1ccc2c(Br)cc(Br)c(O)c2n1 | BEL-7404 | MTT | 48 h | pIC50 | < 3.82 |
| COC(=O)CN=c1scc(-c2ccccc2)n1-c1ccccc1[N+](=O)[O-] | Panc 04.03 | MTT | 72 h | pIC50 | 4.66 |
| CCOc1cc(-c2nc3ccc(C)cc3[nH]2)ccc1O | MDA-MB-231 | MTT | 48 h | pIC50 | < 4.00 |
| C#Cc1cccc(Nc2ncnc3cc(OCCOC)c(OCCOC)cc23)c1 | A-375 | MTT |  | pIC50 | 5.38 |
| COc1ccc(-c2cc(=O)c3c(OC)cc(C)cc3o2)cc1 | HS27 | MTT | 24 h | pIC50 | < 3.70 |
| COc1ccc(C(=O)O[C@@H]2CN3Cc4c(cc5c(c4OC)OCO5)[C@@]24C=C[C@H](OC)C[C@@H]34)cc1OC | MRC5 | WST-1 |  | pIC50 | 5.21 |
| COc1cc(C)cc2oc(-c3ccccc3Br)cc(=O)c12 | HS27 | MTT |  | pIC50 | 3.89 |
| c1ccc(-c2ccccn2)nc1 | BEL-7404 | MTT | 48 h | pIC50 | < 4.30 |
| CC(=O)O[C@H]1C(=O)[C@@]2(C)[C@H]([C@H](OC(=O)c3ccccc3)[C@]3(O)C[C@H](OC(=O)[C@H](O)[C@@H](NC(=O)c4ccccc4)c4ccccc4)C(C)=C1C3(C)C)[C@]1(OC(C)=O)CO[C@@H]1C[C@@H]2O | MDA-MB-231 | MTT |  | pIC50 | 5.86 |
| COc1cc(C)c(-c2c(C)cc(OC)c3c(=O)cc(-c4ccc(N(C)C)cc4)oc23)c2oc(-c3ccc(N(C)C)cc3)cc(=O)c12 | HS27 | MTT |  | pIC50 | 3.75 |
| COc1cc(-c2ncn(/C=C\C(=O)OC(C)C)n2)cc(C(F)(F)F)c1 | Mono-Mac-1 |  | 72 h | pIC50 | 6.32 |
